# Experimental data collected from several papers.
# Each line is one published result; the experiments were not run side by side.
# Effect on: microbial growth
Structure (SMILES),organism,assay,test system,setting,MIC [µg/mL]
NC(=O)c1cccc(-n2c(/C=C/c3ccc(F)cc3)nc3ccccc3c2=O)c1,Enterococcus faecium,broth dilution,NCTC7171,,> 128
O=C(O)c1cn(C2CC2)c2cc(N3CCNCC3)c(F)cc2c1=O,Citrobacter freundii,,DSM30039,,≤ 0.03
O=C(O)Cc1ccc(Oc2ccc(-c3noc(-c4ccc(O)cc4)n3)cc2)cc1,Enterococcus faecium,broth dilution,,24 h,> 32
O=C(O)c1cn(C2CC2)c2cc(N3CCNCC3)c(F)cc2c1=O,Mycobacterium intracellulare,resazurin,ATCC23068,,1
COC(=O)CCNC(=O)c1cccc(-n2c(/C=C/c3ccc(C#N)cc3)nc3ccccc3c2=O)c1,Enterococcus faecium,broth dilution,NCTC7171,,> 128
C[C@@H](O)[C@H]1C(=O)N2C(C(=O)O)=C(S[C@@H]3CN[C@H](C(=O)N(C)C)C3)[C@H](C)[C@H]12,Citrobacter freundii,broth dilution,,clinical isolate,> 64
C[N+](C)(C)CCCc1ccc(Oc2ccc(-c3noc(-c4ccc(O)cc4)n3)cc2)cc1.[I-],Enterococcus faecium,broth dilution,,24 h,16
CC(=O)Oc1cccc(-n2c(/C=C/c3ccc([N+](=O)[O-])cc3)nc3ccccc3c2=O)c1,Enterococcus faecium,broth dilution,NCTC7171,,64
O=C(O)COc1cccc(Oc2ccc(-c3noc(-c4ccc(O)cc4)n3)cc2)c1,Enterococcus faecium,broth dilution,,24 h,> 32
CO[C@@H](C(N)=O)[C@H](NC(=O)c1ccc(NC(=O)c2ccc(C#N)cc2)cc1)C(=O)Nc1ccc(C(=O)Nc2ccc(C(=O)Nc3ccc(C(=O)O)cc3)c(O)c2OC(C)C)cc1,Citrobacter freundii,,DSM30039,,≤ 0.03
N#Cc1ccc(/C=C/c2nc3ccncc3c(=O)n2-c2cccc(O)c2)cc1,Enterococcus faecium,broth dilution,NCTC7171,,128
C/C(=C\c1ccc(O)cc1)C(=O)Nc1ccc(C(=O)N[C@@H](CC(N)=O)C(=O)Nc2ccc(C(=O)Nc3ccc(C(=O)Nc4ccc(C(=O)O)cc4)c(O)c3OC(C)C)cc2)cc1,Citrobacter freundii,,DSM30039,,0.125
O=C(O)CCc1cccc(Oc2ccc(-c3noc(-c4ccc(O)cc4)n3)cc2)c1,Enterococcus faecium,broth dilution,,24 h,> 32
CC(C)Oc1c(NC(=O)c2ccc(NC(=O)[C@H](CC(N)=O)NC(=O)c3ccc(NC(=O)c4ccc(C#N)cc4)cc3)cc2)ccc(C(=O)Nc2ccc(C(=O)O)cc2)c1O,Citrobacter freundii,,DSM30039,,≤ 0.03
Nc1ccc(-c2nc(-c3ccc(Oc4ccccc4)cc3)no2)cc1,Enterococcus faecium,broth dilution,,24 h,> 32
